Experimental data published in ChEMBL document CHEMBL4627291, “A bicyclic pentapeptide-based highly potent and selective pan-SIRT1/2/3 inhibitor harboring Nε-thioacetyl-lysine” (Bioorg Med Chem, 2020).
pIC50: −log10 of the molar value.

What was measured:
[1] = biological target: T1, NAD-dependent protein deacetylase sirtuin-1 (Homo sapiens, UniProt Q96EB6); experiment: Inhibition of His6/GST-tagged human SIRT1 deacetylation activity using SIRT1 acetyl-lysine as substrate in presence of beta-NAD+ after 10 mins by reversed-phase HPLC analysis
T1 sequence (Q96EB6 whole entry): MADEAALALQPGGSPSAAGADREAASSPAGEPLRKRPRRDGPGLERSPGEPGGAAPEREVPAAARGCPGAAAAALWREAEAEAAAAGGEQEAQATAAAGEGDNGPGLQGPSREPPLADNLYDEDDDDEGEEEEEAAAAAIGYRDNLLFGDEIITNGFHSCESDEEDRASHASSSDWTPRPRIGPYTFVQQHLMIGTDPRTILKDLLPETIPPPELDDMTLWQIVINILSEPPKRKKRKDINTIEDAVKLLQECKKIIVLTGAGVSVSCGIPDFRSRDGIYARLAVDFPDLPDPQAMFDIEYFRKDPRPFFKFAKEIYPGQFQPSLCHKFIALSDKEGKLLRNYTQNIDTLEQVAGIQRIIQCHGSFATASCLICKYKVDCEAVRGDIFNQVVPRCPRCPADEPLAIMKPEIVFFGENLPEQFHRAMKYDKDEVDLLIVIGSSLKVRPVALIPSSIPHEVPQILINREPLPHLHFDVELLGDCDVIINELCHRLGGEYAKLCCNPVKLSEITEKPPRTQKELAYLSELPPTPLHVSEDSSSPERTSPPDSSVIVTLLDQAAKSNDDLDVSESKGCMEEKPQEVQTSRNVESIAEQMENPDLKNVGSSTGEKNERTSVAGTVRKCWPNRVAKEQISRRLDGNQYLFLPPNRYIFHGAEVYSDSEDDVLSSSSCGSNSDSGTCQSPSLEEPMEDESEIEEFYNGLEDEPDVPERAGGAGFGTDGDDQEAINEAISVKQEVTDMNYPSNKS
Summary of the method: (§1)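 Buffer: 50 mM Hepes pH 8.0, 137 mM NaCl, 2.7 mM KCl, 1 mM MgCl₂, 1 mM DTT, 0.5 mM β-NAD⁺, p53 380-384 K382-acetyl pentapeptide. SIRT1 runs use 0.3 mM peptide, 320 nM His₆- or GST-SIRT1, 10 min. SIRT2 runs use 0.39 mM peptide, 309 nM His₆-SIRT2, 12 min. Reactions run at 37 °C, quenched with HCl/acetic acid, read by C18 HPLC at 214 nm, turnover <10%. IC50 from Dixon plots.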

[2] = biological target: T2, NAD-dependent protein deacetylase sirtuin-2 (Homo sapiens, UniProt Q8IXJ6); experiment: Inhibition of His6-tagged human SIRT2 deacetylation activity using SIRT1 acetyl-lysine as substrate in presence of beta-NAD+ after 12 mins by reversed-phase HPLC analysis; summary of the method: as §1
T2 sequence (Q8IXJ6 whole entry): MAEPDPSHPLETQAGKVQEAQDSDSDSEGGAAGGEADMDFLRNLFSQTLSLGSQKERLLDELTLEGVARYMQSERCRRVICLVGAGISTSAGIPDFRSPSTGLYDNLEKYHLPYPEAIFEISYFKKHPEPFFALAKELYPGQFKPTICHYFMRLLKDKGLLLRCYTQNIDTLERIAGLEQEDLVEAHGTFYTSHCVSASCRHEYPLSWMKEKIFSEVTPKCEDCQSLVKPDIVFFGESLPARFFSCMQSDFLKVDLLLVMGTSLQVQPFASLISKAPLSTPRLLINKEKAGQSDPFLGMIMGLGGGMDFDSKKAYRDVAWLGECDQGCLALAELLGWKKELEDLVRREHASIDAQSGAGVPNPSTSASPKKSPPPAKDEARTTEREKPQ

[3] = biological target: T3, NAD-dependent protein deacetylase sirtuin-3, mitochondrial (Homo sapiens, UniProt Q9NTG7); experiment: Inhibition of His6-tagged human SIRT3 deacetylation activity using SIRT3 acetyl-lysine as substrate substrate in presence of beta-NAD+ after 10 mins by reversed-phase HPLC analysis
T3 sequence (Q9NTG7 whole entry): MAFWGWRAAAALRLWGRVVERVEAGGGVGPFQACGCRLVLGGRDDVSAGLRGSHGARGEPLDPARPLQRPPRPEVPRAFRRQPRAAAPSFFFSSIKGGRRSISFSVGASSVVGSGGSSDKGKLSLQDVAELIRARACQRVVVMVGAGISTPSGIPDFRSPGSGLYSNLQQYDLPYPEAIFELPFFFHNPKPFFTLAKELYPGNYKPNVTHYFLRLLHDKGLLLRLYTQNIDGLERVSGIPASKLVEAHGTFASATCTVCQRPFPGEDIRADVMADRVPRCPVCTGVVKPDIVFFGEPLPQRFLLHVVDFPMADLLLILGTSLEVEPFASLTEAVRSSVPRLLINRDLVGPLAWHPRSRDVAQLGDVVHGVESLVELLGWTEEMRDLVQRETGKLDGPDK

[4] = test system: MCF7; experiment: Antiproliferative activity against human MCF7 cells assessed as cell growth inhibition at 100 uM measured after 72 hrs by MTT assay relative to control; assay type: functional; conditions: MCF7, 72 h, read-out: GI
Summary of the method: (§2)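 MCF-7 cells, 5 x 10³ per well, grown overnight in DMEM with 10% FBS, then exposed at 37 °C to 0, 5, 12.5, 25, 50 or 100 μM final (water stock) for 24, 48 or 72 h. Afterwards, PBS wash, MTT at 0.5 mg/mL final for 4 h at 37 °C, DMSO solubilization, absorbance at 568 nm; mean of five measurements.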

[5] = biological target: NAD-dependent protein deacylase sirtuin-5, mitochondrial (Homo sapiens, UniProt Q9NXA8); experiment: Inhibition of His6-tagged human SIRT5 desuccinylation activity using succinyl-lysine as substrate in presence of beta-NAD+ after 5 mins by reversed-phase HPLC analysis; conditions: in the assay text read “GST-tagged” for “His6-tagged”
Summary of the method: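 GST-SIRT5 (370 nM) with 0.88 mM succinyl-lysine peptide and 0.8 mM β-NAD⁺ in 50 mM Hepes pH 8.0, 137 mM NaCl, 2.7 mM KCl, 1 mM MgCl₂, 1 mM DTT; 5 min at 37 °C. Stopped with 100 mM HCl/0.16 M acetic acid; C18 HPLC at 214 nm, turnover <10%; IC50 by Dixon plot.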

[6] = biological target: NAD-dependent protein deacylase sirtuin-6 (Homo sapiens, UniProt Q8N6T7); experiment: Inhibition of His6-tagged human SIRT6 demyristoylation activity using myristoyl-lysine substrate in presence of beta-NAD+ after 12 mins by reversed-phase HPLC analysis
Summary of the method: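 His₆-SIRT6 (313 nM) with 0.02 mM myristoyl-lysine peptide and 0.2 mM β-NAD⁺ in Hepes pH 8.0 buffer with NaCl, KCl, MgCl₂ and 1 mM DTT; 12 min at 37 °C. Acid quench, C18 HPLC at 214 nm, turnover <10%; IC50 from Dixon plots.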

[7] = biological target: T4, NAD-dependent protein deacetylase sirtuin-7 (Homo sapiens, UniProt Q9NRC8); experiment: Inhibition of tRNA-activated His6-tagged human SIRT7 deacetylation activity using acetyl-lysine as substrate in presence of beta-NAD+ after 30 mins by reversed-phase HPLC analysis
T4 sequence (Q9NRC8 whole entry): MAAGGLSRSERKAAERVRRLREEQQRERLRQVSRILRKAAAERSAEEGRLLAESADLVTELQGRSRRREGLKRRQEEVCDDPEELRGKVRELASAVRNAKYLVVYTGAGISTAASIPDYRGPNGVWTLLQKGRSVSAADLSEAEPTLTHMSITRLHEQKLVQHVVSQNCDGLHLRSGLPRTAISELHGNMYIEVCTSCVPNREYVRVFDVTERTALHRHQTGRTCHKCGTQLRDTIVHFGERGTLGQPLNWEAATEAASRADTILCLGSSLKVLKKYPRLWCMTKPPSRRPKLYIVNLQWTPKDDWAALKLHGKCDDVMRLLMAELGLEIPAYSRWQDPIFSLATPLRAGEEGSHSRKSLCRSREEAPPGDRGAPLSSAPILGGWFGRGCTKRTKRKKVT
Summary of the method: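 His₆-SIRT7 (570 nM) with yeast tRNA (3-fold molar excess over enzyme) and RNase inhibitor (~1 U/μL). Substrate: 1.8 mM H3 12-24 K18-acetyl peptide with 3 mM β-NAD⁺, in 50 mM Hepes pH 8.0, 150 mM NaCl, 1 mM DTT, no KCl or MgCl₂; 30 min at 37 °C. Acid quench, C18 HPLC at 214 nm; IC50 by Dixon plot.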

[8] = Enzymatic stability assessed as pronase (unknown origin)-mediated compound hydrolysis at pH 7.3 measured up to 30 mins by HPLC method; assay type: ADME, Homo sapiens; conditions: buffer, pH 7.3, 0.5 h
Summary of the method: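 Compound solution in water (160 μM) mixed 1:1 with Streptomyces griseus pronase (8 ng/μL) in 100 mM Tris·HCl pH 7.3 at 37 °C. Aliquots quenched with 1.0 M acetic acid at 0, 2.5, 5, 10, 20 and 30 min, then C18 RP-HPLC at 214 nm; mean of two measurements.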

[9] = biological target: T5, NAD-dependent protein deacetylase sirtuin-1 (Homo sapiens) (UniProt Q96EB6); experiment: Inhibition of SIRT1 deacetylation activity in human HCT116 cells assessed as increase in acetylated p53 K382 level by Western blot analysis; assay type: cell-based; conditions: HCT-116
T5 sequence (whole entry): T1 sequence (Q96EB6 whole entry)
Summary of the method: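 HCT116 cells (5 x 10⁵) in McCoy 5A with 10% FBS, treated 8 h at 37 °C at 0, 0.5, 2, 10, 50 and 100 μM final (water stock). Lysates run on SDS-PAGE, transferred to PVDF, probed with anti-acetyl-p53 K382 and anti-p53, HRP secondary, ECL detection.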

[10] = test system: MCF7; experiment: Antiproliferative activity against human MCF7 cells assessed as cell growth inhibition measured up to 72 hrs by MTT assay; assay type: functional, cell-based; summary of the method: as §2
[11] = test system: SK-MEL-2; experiment: Antiproliferative activity against human SK-MEL-2 cells assessed as cell growth inhibition measured up to 72 hrs by MTT assay; assay type: functional, cell-based
Summary of the method: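 SK-MEL-2 melanoma cells, 5 x 10³ per well, grown overnight in MEM with 10% FBS, then exposed at 37 °C to 0, 5, 12.5, 25, 50 or 100 μM final (water stock) for 24, 48 or 72 h. Afterwards, PBS wash, MTT at 0.5 mg/mL final for 4 h at 37 °C, DMSO solubilization, A568 read; mean of five measurements.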

Sequence of NAD-dependent protein deacylase sirtuin-5, mitochondrial (Q9NXA8 whole entry): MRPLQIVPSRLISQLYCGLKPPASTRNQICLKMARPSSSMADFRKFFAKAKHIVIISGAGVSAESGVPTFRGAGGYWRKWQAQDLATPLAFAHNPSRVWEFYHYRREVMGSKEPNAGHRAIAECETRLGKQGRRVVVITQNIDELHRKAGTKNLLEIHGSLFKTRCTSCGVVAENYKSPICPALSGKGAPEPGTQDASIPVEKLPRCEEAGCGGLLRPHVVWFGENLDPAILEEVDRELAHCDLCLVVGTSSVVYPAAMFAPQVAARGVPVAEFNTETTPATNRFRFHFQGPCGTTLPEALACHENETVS
Sequence of NAD-dependent protein deacylase sirtuin-6 (Q8N6T7 whole entry): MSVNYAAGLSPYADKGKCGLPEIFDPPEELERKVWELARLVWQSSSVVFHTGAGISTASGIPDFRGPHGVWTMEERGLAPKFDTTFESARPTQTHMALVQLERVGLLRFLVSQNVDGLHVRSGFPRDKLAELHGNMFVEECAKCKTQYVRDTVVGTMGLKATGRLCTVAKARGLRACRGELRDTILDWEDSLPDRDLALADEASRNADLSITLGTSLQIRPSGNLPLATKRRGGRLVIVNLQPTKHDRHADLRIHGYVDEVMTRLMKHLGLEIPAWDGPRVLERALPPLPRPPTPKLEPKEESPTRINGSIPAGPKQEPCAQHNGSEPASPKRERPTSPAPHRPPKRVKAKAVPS

Compound	pIC50 [1]	pIC50 [2]	pIC50 [3]	also measured
CSCC[C@@H]1NC(=O)[C@@H](NC(=O)[C@H](CCCCNC(C)=S)NC(=O)[C@H](CCCCN)NC(=O)[C@H](Cc2c[nH]cn2)NC(C)=O)Cc2ccc(cc2)OCCCNC1=O	4.46	4.22	–	–
CSCC[C@@H]1NC(=O)[C@@H](NC(=O)[C@H](CCCCNC(C)=S)NC(=O)[C@H](CCCCN)NC(=O)[C@H](Cc2c[nH]cn2)NC(C)=O)Cc2ccc(cc2)OCCCCCNC1=O	4.87	3.94	–	–
CSCC[C@H](NC(=O)[C@H](CC(C)C)NC(=O)[C@H](CCCCNC(C)=S)NC(=O)[C@@H]1Cc2ccc(cc2)OCCCCCC(=O)N[C@@H](Cc2c[nH]cn2)C(=O)N1)C(N)=O	6.19	5.99	–	–
CSCC[C@@H]1NC(=O)[C@@H](NC(=O)[C@H](CCCCNC(C)=S)NC(=O)[C@H](CCCCN)NC(=O)[C@H](Cc2c[nH]cn2)NC(C)=O)Cc2ccc(cc2)OCCCCCCCNC1=O	4.65	4.59	3.66	–
CSCC[C@H](NC(=O)[C@H](CC(C)C)NC(=O)[C@H](CCCCNC(C)=S)NC(=O)[C@@H]1Cc2ccc(cc2)OCCCCCCCC(=O)N[C@@H](Cc2c[nH]cn2)C(=O)N1)C(N)=O	6.17	5.88	–	–
CSCC[C@H](NC(=O)[C@H](CC(C)C)NC(=O)[C@H](CCCCNC(C)=S)NC(=O)[C@@H]1Cc2ccc(cc2)OCCCC(=O)N[C@@H](Cc2c[nH]cn2)C(=O)N1)C(N)=O	6.77	6.17	6.12	–
CSCC[C@H](NC(=O)[C@H](CC(C)C)NC(=O)[C@H](CCCCNC(C)=S)NC(=O)[C@@H]1Cc2ccc(cc2)OCCCCCCCCCCC(=O)N[C@@H](Cc2c[nH]cn2)C(=O)N1)C(N)=O	5.90	5.37	5.96	–
CC/C(=C(\c1ccccc1)c1ccc(OCCN(C)C)cc1)c1ccccc1 [TAMOXIFEN]	–	–	–	inhibition of growth at 100 µM [4]: > 80%
CSCC[C@@H]1NC(=O)[C@@H](NC(=O)[C@H](CCCCNC(C)=S)NC(=O)[C@H](CCCCN)NC(=O)[C@H](Cc2c[nH]cn2)NC(C)=O)Cc2ccc(cc2)OCCCCCCCCCCNC1=O	4.25	4.75	4.88	–
CSCC[C@@H]1NC(=O)[C@@H](NC(=O)[C@H](CCCCNC(C)=S)NC(=O)[C@@H]2Cc3ccc(cc3)OCCCC(=O)N[C@@H](Cc3c[nH]cn3)C(=O)N2)Cc2ccc(cc2)OCCCCCNC1=O	6.27	6.60	6.14	pIC50 [5]: 3.35; pIC50 [6]: 3.41; pIC50 [7]: 4.10; Stability [8]: Stable; inhibition [9]: Dose-dependent effect; Activity [10]: Dose-dependent effect; Activity [11]: Dose-dependent effect
